We go through six compounds from ChEMBL document CHEMBL4130546, “Structures of the Largest Amphidinol Homologues from the Dinoflagellate Amphidinium carterae and Structure-Activity Relationships” (J Nat Prod, 2017).

The subject of data set [1] is Lipid bilayer. Nature of the data set: Membrane disrupting activity in large unilamellar vesicles assessed as calcein AM dye leakage at 10 uM by fluorescence assay relative to control. The format is physicochemical. The method in brief: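 Calcein-loaded POPC or POPC/cholesterol (9:1 mol ratio) LUVs, with excess dye removed by Sepharose 4B gel filtration in Tris-HCl pH 7.5 containing 1 mM EDTA and 150 mM NaCl. Lipid at 27 μM in PBS. Fluorescence (ex 490/em 517 nm) read before and after adding compound. Triton X-100 was then added to define 100% leakage.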

The next data set concerns Aspergillus niger. Briefly: Antifungal activity against Aspergillus niger NBRC 31032 after 2 days by paper disk method. In kind it is functional. An outline of the steps: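 A. niger grown 2 days at 25 °C in glucose/peptone broth, spread on agar of the same medium (1.5% agar). Samples in MeOH spotted on 8 mm paper disks, up to 60 μg/disk; after 2 days at 25 °C the inhibition zone was measured and minimum effective concentration recorded.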

A further data set deals with Erythrocyte. Nature of the data set: Hemolytic activity in human erythrocytes after 18 hrs by colorimetric method. The format is ADME, cell-based. The method in brief:
(§1)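 Human RBCs washed in PBS (pH 7.4) by centrifugation and diluted to a 1% suspension (~1.7 × 10^7 cells/mL). 190 μL suspension mixed with 10 μL sample (up to 80 μM) or PBS; water-lysed RBCs served as 100%. Incubated at 37 °C for 18 h, centrifuged, supernatant absorbance read at 450 nm. % hemolysis and EC50 taken from dose-response curves.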

Data set [2] concerns Lipid bilayer. Nature of the data set: Membrane disrupting activity in POPC large unilamellar vesicles assessed as calcein AM dye leakage at 80 uM by fluorescence assay relative to control. The format is physicochemical. An outline of the steps: (§2)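 Calcein-loaded LUVs of POPC or POPC/Chol (9:1 mol) freed of external dye on Sepharose 4B in Tris-HCl pH 7.5, EDTA, NaCl. Vesicles diluted in PBS to 27 μM lipid and fluorescence read (ex 490/em 517 nm). Sample added and fluorescence re-read, then Triton X-100 added to give 100% leakage.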

For data set [3], the system named is Lipid bilayer. Nature of the data set: Membrane disrupting activity in POPC/cholesterol large unilamellar vesicles assessed as calcein AM dye leakage at 80 uM by fluorescence assay relative to control. In kind it is physicochemical. An outline of the steps: as §2
Data set [4] concerns Lipid bilayer. Briefly: Membrane disrupting activity in POPC/cholesterol large unilamellar vesicles assessed as calcein AM dye leakage at 20 uM by fluorescence assay relative to control. In kind it is physicochemical. The method in brief: as §2
In data set [5] the test system is Lipid bilayer. Briefly: Membrane disrupting activity in POPC large unilamellar vesicles assessed as calcein AM dye leakage at 20 uM by fluorescence assay relative to control. In kind it is physicochemical. The method in brief: as §2
The nature of data set [6]: Hemolytic activity in human erythrocytes at 20 uM after 18 hrs by colorimetric method. The format is ADME, cell-based, Erythrocyte. The settings on record: read-out: Activity. An outline of the steps:
as §1

Where only a bound is given, the exact number is not on record here.

Regarding `C=C/C=C/CC/C=C/C=C/C=C/CC/C=C/[C@H](O)[C@H](O)[C@@H]1O[C@@H]([C@H](O)[C@H](O)C(=C)CC[C@@H](O)[C@H]2C[C@@H](O)[C@@H](O)[C@H]([C@@H](O)[C@H](O)/C=C(\C)CC[C@H](O)C[C@H](O)[C@H](O)[C@@H](C)C[C@H](O)[C@@H](O)CCCCC[C@@H](O)CCC[C@@H](O)/C=C/C[C@@H](O)/C=C/C[C@@H](O)CO)O2)C[C@@H](O)[C@H]1O`, in the data set on Lipid bilayer [1], the Activity is given as 100%.

What is called EC50 is the midpoint of the concentration-response curve. Low readings indicate an effect from little substance, high ones a need for much substance. Compound `C=CCC/C=C/C=C/C=C/CC/C=C/C(O)C(O)C1OC(C(O)C(O)C(=C)CCC(O)C2CC(O)C(O)C(C(O)C(O)/C=C(\C)CCC(O)CC(O)C(O)C(C)CC(O)C(O)CCCC(O)CCCC(O)CCCC(O)/C=C/CC(O)/C=C/CC(O)CO)O2)CC(O)C1O` (stereo not given) showed an MEC with Aspergillus niger of 6 µg. In the data set with Erythrocyte, this compound showed an EC50 of 2900 nM.

In the data set with Aspergillus niger, `C=CCC/C=C/C=C/C=C/CC/C=C/C(O)C(O)C1OC(C(O)C(O)C(=C)CCC(O)C2CC(O)C(O)C(C(O)C(O)/C=C(\C)CCC(O)CC(O)C(O)C(C)CC(O)CC(C)/C=C(\C)CC(O)CC(C)CC(O)C3CC(O)C(O)C(CC(O)CC(O)CO)O3)O2)CC(O)C1O` (stereo not given) came in with an MEC of 6 µg. Moreover, in the data set on Erythrocyte, it took 1700 nM to reach a half-maximal effect (EC50).

On to `C=CCC/C=C/C=C/C=C/CC/C=C/C(O)C(O)[C@@H]1O[C@@H](C(O)C(O)C(=C)CCC(O)[C@H]2C[C@@H](O)[C@@H](O)[C@H](C(O)C(O)/C=C(\C)CCC(O)CC(O)C(O)C(C)CC(O)CC(C)/C=C(\C)CC(O)CC(C)CCC(O)CC(O)C(O)C(C)CC(O)CC(O)C(O)C(C)C(O)CCCC(O)CCCC(O)CCCC(O)/C=C/CC(O)/C=C/CO)O2)C[C@@H](O)[C@H]1O` (stereo not given in full), for which, in the data set on Aspergillus niger, the MEC was greater than 15 µg. The same compound came in with an EC50 in the data set on Erythrocyte greater than 10000 nM. In addition, the Activity is listed as 20% in the data set with Lipid bilayer [2], 20% in the data set with Lipid bilayer [3], less than 50% with Lipid bilayer [4] and less than 50% with Lipid bilayer [5].

Consider `C=CCC/C=C/C=C/C=C/CC/C=C/C(O)C(O)[C@@H]1O[C@@H](C(O)C(O)C(=C)CCC(O)[C@H]2C[C@@H](O)[C@@H](O)[C@H](C(O)C(O)/C=C(\C)CCC(O)CC(O)C(O)C(C)CC(O)CC(C)/C=C(\C)CC(O)CC(C)CCC(O)CC(O)C(O)C(C)C(O)CCCC(O)CCCC(O)CCCC(O)/C=C/CC(O)/C=C/CO)O2)C[C@@H](O)[C@H]1O` (stereo not given in full), for which, in the data set on Aspergillus niger, the MEC was greater than 15 µg. The compound further registered an EC50 in the data set with Erythrocyte of 1000 to 3000 nM. Further, the hemolysis at 18 h, 20 µM in data set [6] was less than 100%. Further, the Activity is given as 20% in the data set on Lipid bilayer [2], 20% with Lipid bilayer [3], less than 50% in the data set on Lipid bilayer [4] and less than 50% with Lipid bilayer [5].

`C=CCC/C=C/C=C/C=C/CC/C=C/C(O)C(O)C1OC(C(O)C(O)C(=C)CCC(O)C2CC(O)C(O)C(C(O)C(O)/C=C(\C)CCC(O)CC(O)C(O)C(C)CC(O)C(O)CC(C)CC/C=C/CC(O)CO)O2)CC(O)C1O` (stereo not given): the MEC in the data set with Aspergillus niger worked out at 8 µg. In addition, the EC50 in the data set on Erythrocyte worked out at 1200 nM.
